Test results published in ChEMBL document CHEMBL3808334, “Synthesis and in vitro evaluation of novel triazine analogues as anticancer agents and their interaction studies with bovine serum albumin” (Eur J Med Chem, 2016).

Legend:
Format in all cases: functional
[1] = Growth inhibition of human PC3 cells incubated for 48 hrs by sulforhodamine B assay; conditions: PC-3, 48 h
Method in brief: (§1)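 Cells were plated at 5,000–40,000 per well according to doubling time and preincubated 24 h at 37 °C in 5% CO2; time-zero plates were then TCA-fixed. Five concentrations (10-fold or ½-log dilutions, DMSO stock) were incubated 48 h. Cells were TCA-fixed, stained with 0.4% SRB and read at 515 nm. GI50 was taken where [(Ti−Tz)/(C−Tz)]×100 = 50.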

[2] = Growth inhibition of human SKOV3 cells assessed as cell growth at 10^-4 M incubated for 48 hrs by sulforhodamine B assay; conditions: SK-OV-3, 48 h, read-out: Activity
MDA-MB-231 = assay: Growth inhibition of human MDA-MB-231 cells incubated for 48 hrs by sulforhodamine B assay; conditions: MDA-MB-231, 48 h; method in brief: as §1
[3] = Growth inhibition of human TK10 cells assessed as cell growth at 10 uM incubated for 48 hrs by sulforhodamine B assay; conditions: TK-10, 48 h, read-out: Activity
NCI/ADR-RES = assay: Growth inhibition of human NCI/ADR-RES cells assessed as cell growth at 10^-7 M incubated for 48 hrs by sulforhodamine B assay; conditions: read-out: Activity
U-251 = assay: Growth inhibition of human U251 cells assessed as cell growth at 10^-4 M incubated for 48 hrs by sulforhodamine B assay; conditions: U-251, 48 h, read-out: Activity
SN12C [4] = assay: Growth inhibition of human SN12C cells assessed as cell growth at 10^-6 M incubated for 48 hrs by sulforhodamine B assay; conditions: read-out: Activity
[5] = Growth inhibition of human ovarian cancer cells incubated for 48 hrs by sulforhodamine B assay; conditions: Cancer cell lines; for CC50: read-out: LC50 (the source's name)
[6] = Growth inhibition of human OVCAR8 cells assessed as cell growth at 10^-6 M incubated for 48 hrs by sulforhodamine B assay; conditions: OVCAR-8, 48 h, read-out: Activity
NCI-H226 = assay: Growth inhibition of human NCI-H226 cells assessed as cell growth at 10 uM incubated for 48 hrs by sulforhodamine B assay; conditions: NCI-H226, 48 h, read-out: Activity
[7] = Growth inhibition of human SKOV3 cells assessed as cell growth at 10^-8 M incubated for 48 hrs by sulforhodamine B assay; conditions: SK-OV-3, 48 h, read-out: Activity
[8] = Growth inhibition of human Caki1 cells assessed as cell growth at 10^-8 M incubated for 48 hrs by sulforhodamine B assay; conditions: CAKI-1, 48 h, read-out: Activity
Method in brief: (§2)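 Cells seeded at 5,000–40,000/well according to doubling time and preincubated 24 h at 37 °C, 5% CO2. Time-zero plates were TCA-fixed. DMSO concentrate was diluted in medium with 50 µg/ml gentamicin to give five concentrations (10-fold or ½ log steps), then exposed 48 h. Cells were TCA-fixed, stained with 0.4% SRB and read at 515 nm. Percent growth was taken against time-zero and control; GI50, TGI and LC50 derived.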

NCI-H460 = assay: Growth inhibition of human NCI-H460 cells assessed as cell growth at 10^-6 M incubated for 48 hrs by sulforhodamine B assay; conditions: NCI-H460, 48 h, read-out: Activity
T47D = assay: Growth inhibition of human T47D cells incubated for 48 hrs by sulforhodamine B assay; method in brief: as §1
Malme-3M = assay: Growth inhibition of human MALME-3M cells assessed as cell growth at 10^-7 M incubated for 48 hrs by sulforhodamine B assay; conditions: read-out: Activity
[9] = Growth inhibition of human RPMI8226 cells assessed as cell growth at 10^-4 M incubated for 48 hrs by sulforhodamine B assay; conditions: RPMI-8226, 48 h, read-out: Activity
[10] = Growth inhibition of human LOXIMVI cells assessed as cell growth at 10^-4 M incubated for 48 hrs by sulforhodamine B assay; conditions: LOX IMVI, read-out: Activity
[11] = Growth inhibition of human RXF393 cells incubated for 48 hrs by sulforhodamine B assay; conditions: RXF 393, 48 h; method in brief: as §1
[12] = Growth inhibition of human OVCAR3 cells assessed as cell growth at 10^-5 M incubated for 48 hrs by sulforhodamine B assay; conditions: OVCAR-3, 48 h, read-out: Activity
MDA-MB-468 [13] = assay: Growth inhibition of human MDA-MB-468 cells incubated for 48 hrs by sulforhodamine B assay; conditions: MDA-MB-468, 48 h; method in brief: as §1
A549 = assay: Growth inhibition of human A549/ATCC cells assessed as cell growth at 10^-6 M incubated for 48 hrs by sulforhodamine B assay; conditions: A549, 48 h, read-out: Activity
Method in brief: (§3)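 Five-dose assay: five concentrations from 10-fold or ½-log serial dilutions. Cells are plated at 5,000–40,000 per well according to doubling time, grown 24 h, then exposed 48 h at 37 °C, 5% CO₂. Fixed with cold 50% TCA (final addition) for 60 min at 4 °C and stained with 0.4% SRB in 1% acetic acid. Bound dye is solubilized in 10 mM Tris base and read at 515 nm. GI₅₀ is where [(Ti−Tz)/(C−Tz)]×100 = 50, with a time-zero plate as Tz.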

[14] = Growth inhibition of human COLO205 cells assessed as cell growth at 10^-6 M incubated for 48 hrs by sulforhodamine B assay; conditions: COLO 205, 48 h, read-out: Activity; method in brief: as §2
[15] = Growth inhibition of human UO31 cells assessed as cell growth at 10 uM incubated for 48 hrs by sulforhodamine B assay; conditions: UO-31, 48 h, read-out: Activity
ACHN = assay: Growth inhibition of human ACHN cells assessed as cell growth at 10^-4 M incubated for 48 hrs by sulforhodamine B assay; conditions: read-out: Activity; method in brief: as §3
MDA-MB-468 [16] = assay: Growth inhibition of human MDA-MB-468 cells assessed as cell growth at 10^-6 M incubated for 48 hrs by sulforhodamine B assay; conditions: MDA-MB-468, 48 h, read-out: Activity
SN12C [17] = assay: Growth inhibition of human SN12C cells assessed as cell growth at 10^-4 M incubated for 48 hrs by sulforhodamine B assay; conditions: read-out: Activity
[18] = Growth inhibition of human UO31 cells assessed as cell growth at 10^-4 M incubated for 48 hrs by sulforhodamine B assay; conditions: UO-31, 48 h, read-out: Activity
[19] = read-out: LC50 (the source's name)
[20] = read-out: pLC50 (the source's name) (converted)

## Clc1ccc(-c2nc(Nc3ccc(-c4nc5ccccc5[nH]4)cc3)nc(N3CCOCC3)n2)cc1
[1]; read-out: GI50
  GI50: 0.376 µM
[1]; read-out: TGI
  TGI: 1.33 µM
[1]; read-out: pGI50 (converted)
  GI50: 0.38 µM
[1]; read-out: pTGI (converted)
  TGI: 1.32 µM
[2]
  growth at 100 µM: -50%
MDA-MB-231; read-out: GI50
  GI50: 0.193 µM
MDA-MB-231; read-out: TGI
  TGI: 0.422 µM
MDA-MB-231; read-out: pGI50 (converted)
  GI50: 0.195 µM
MDA-MB-231; read-out: pTGI (converted)
  TGI: 0.417 µM
[3]
  growth at 10 µM: -94.4%
NCI/ADR-RES
  growth at 0.1 µM: 101%
U-251
  growth at 100 µM: -44%
SN12C [4]
  growth at 1 µM: 47%
[5]
  GI50: 0.92 µM
  TGI: 2.3 µM
  CC50: 5.2 µM
[6]
  growth at 1 µM: 57%
NCI-H226
  growth at 10 µM: -64.5%
[7]
  growth at 0.01 µM: 101%
[8]
  growth at 0.01 µM: 89%
NCI-H460
  growth at 1 µM: -45%
T47D; read-out: GI50
  GI50: 0.376 µM
T47D; read-out: TGI
  TGI: 1.72 µM
T47D; read-out: pGI50 (converted)
  GI50: 0.38 µM
T47D; read-out: pTGI (converted)
  TGI: 1.74 µM
Malme-3M
  growth at 0.1 µM: 101%
[9]
  growth at 100 µM: -27%
[10]
  growth at 100 µM: 2%
[11]; read-out: GI50
  GI50: 0.222 µM
[11]; read-out: TGI
  TGI: 0.45 µM
[11]; read-out: pGI50 (converted)
  GI50: 0.224 µM
[11]; read-out: pTGI (converted)
  TGI: 0.447 µM
[12]
  growth at 10 µM: -93%
MDA-MB-468 [13]; read-out: GI50
  GI50: 0.516 µM
MDA-MB-468 [13]; read-out: TGI
  TGI: 1.82 µM
MDA-MB-468 [13]; read-out: pGI50 (converted)
  GI50: 0.513 µM
MDA-MB-468 [13]; read-out: pTGI (converted)
  TGI: 1.82 µM
A549
  growth at 1 µM: 40%
[14]
  growth at 1 µM: 2%
[15]
  growth at 10 µM: -87.6%
ACHN
  growth at 100 µM: -30%
MDA-MB-468 [16]
  growth at 1 µM: 25%
SN12C [17]
  growth at 100 µM: -14%
[18]
  growth at 100 µM: -41%

## c1ccc2[nH]c(-c3ccc(Nc4nc(N5CCCCC5)nc(N5CCOCC5)n4)cc3)nc2c1
[1]; read-out: GI50
  GI50: 3.05 µM
[1]; [19]
  CC50: > 100 µM
[1]; read-out: TGI
  TGI: 9.13 µM
[1]; read-out: pGI50 (converted)
  GI50: 3.02 µM
[1]; [20]
  CC50: > 100 µM
[1]; read-out: pTGI (converted)
  TGI: 9.12 µM
[2]
  growth at 100 µM: -67%
MDA-MB-231; read-out: GI50
  GI50: 2.5 µM
MDA-MB-231; [19]
  CC50: > 100 µM
MDA-MB-231; read-out: TGI
  TGI: 7.52 µM
MDA-MB-231; read-out: pGI50 (converted)
  GI50: 2.51 µM
MDA-MB-231; [20]
  CC50: > 100 µM
MDA-MB-231; read-out: pTGI (converted)
  TGI: 7.59 µM
[3]
  growth at 10 µM: 58.8%
NCI/ADR-RES
  growth at 0.1 µM: 98%
U-251
  growth at 100 µM: -56%
SN12C [4]
  growth at 1 µM: 100%
[5]
  GI50: 3.46 µM
  TGI: 22.6 µM
  CC50: 26.9 µM
[6]
  growth at 1 µM: 93%
NCI-H226
  growth at 10 µM: 32.7%
[7]
  growth at 0.01 µM: 97%
[8]
  growth at 0.01 µM: 90%
NCI-H460
  growth at 1 µM: 98%
T47D; read-out: GI50
  GI50: 1.96 µM
T47D; [19]
  CC50: > 100 µM
T47D; read-out: TGI
  TGI: 4.58 µM
T47D; read-out: pGI50 (converted)
  GI50: 1.95 µM
T47D; [20]
  CC50: > 100 µM
T47D; read-out: pTGI (converted)
  TGI: 4.57 µM
Malme-3M
  growth at 0.1 µM: 85%
[9]
  growth at 100 µM: -24%
[10]
  growth at 100 µM: -65%
[11]; read-out: GI50
  GI50: 0.808 µM
[11]; [19]
  CC50: > 100 µM
[11]; read-out: TGI
  TGI: 3.28 µM
[11]; read-out: pGI50 (converted)
  GI50: 0.813 µM
[11]; [20]
  CC50: > 100 µM
[11]; read-out: pTGI (converted)
  TGI: 3.31 µM
[12]
  growth at 10 µM: -25%
MDA-MB-468 [13]; read-out: GI50
  GI50: 2.68 µM
MDA-MB-468 [13]; [19]
  CC50: > 100 µM
MDA-MB-468 [13]; read-out: TGI
  TGI: 6.51 µM
MDA-MB-468 [13]; read-out: pGI50 (converted)
  GI50: 2.69 µM
MDA-MB-468 [13]; [20]
  CC50: > 100 µM
MDA-MB-468 [13]; read-out: pTGI (converted)
  TGI: 6.46 µM
A549
  growth at 1 µM: 101%
[14]
  growth at 1 µM: 92%
[15]
  growth at 10 µM: -37.8%
ACHN
  growth at 100 µM: 1%
MDA-MB-468 [16]
  growth at 1 µM: 106%
SN12C [17]
  growth at 100 µM: -12%
[18]
  growth at 100 µM: -36%
